Laboratory results reported in ChEMBL document CHEMBL5329183, “Naphthylthiazoles: a class of broad-spectrum antifungals” (RSC Med Chem, 2023).
≈ marks a conversion by molar mass, not a printed value.

Assays:
[1] = Selectivity ratio of CC50 for cytotoxicity against human Caco-2 cells to MIC for antifungal activity against Cryptococcus gattii NR 43216; assay type: toxicity, cell-based
[2] = system: Cryptococcus neoformans; test: Antifungal activity against Cryptococcus neoformans NR 48770 assessed as inhibition of fungal growth incubated for 48 hrs by broth microdilution method; assay type: functional
How it was run: (§1)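 Clinical isolate; CLSI broth microdilution over a range of concentrations (media listed: RPMI 1640, MOPS, YPD). MIC read as lowest concentration inhibiting growth by 50% after 48 h incubation at 35 °C.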

[3] = Selectivity ratio of CC50 for cytotoxicity against human Caco-2 cells to MIC for antifungal activity against Cryptococcus gattii NR 43214; assay type: toxicity, cell-based
[4] = system: [Candida] auris; test: Antifungal activity against Candida auris 383 assessed as inhibition of fungal growth incubated for 24 hrs by broth microdilution method; assay type: functional; conditions: Candidozyma auris
How it was run: (§2)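 Clinical isolate; CLSI broth microdilution over a range of concentrations (media listed: RPMI 1640, MOPS, YPD). MIC taken as lowest concentration giving 50% growth inhibition after 24 h at 35 °C.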

[5] = system: Cryptococcus neoformans; test: Antifungal activity against Cryptococcus neoformans NR 41300 assessed as inhibition of fungal growth incubated for 48 hrs by broth microdilution method; assay type: functional; how it was run: as §1
[6] = system: Staphylococcus aureus; test: Antibacterial activity against Methicillin-resistant Staphylococcus aureus USA300 assessed as inhibition of bacterial growth; assay type: functional
[7] = system: Cryptococcus neoformans; test: Antibiofilm activity against Cryptococcus neoformans NR 41300 assessed as inhibition of biofilm formation at 0.5xMIC measured after 48 hrs by crystal violet staining based analysis; assay type: functional
How it was run: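 Overnight C. neoformans was washed twice in PBS and adjusted to 105 cells per mL in RPMI. Cells were exposed to compound at 0.5 × MIC for 48 h at 35 °C. Biofilm was rinsed, dried, stained with 0.1% crystal violet, and the dye extracted with glacial acetic acid; OD595 readout.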

[8] = system: Cryptococcus neoformans; test: Anti-cryptococcal activity against Cryptococcus neoformans NR 41300 infected in mouse J774 cells assessed as log reduction of intracellular fungal colony forming unit at 4 ug/ml measured after 24 hrs; assay type: functional; conditions: dose 4 µg/ml
How it was run: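 C. neoformans NR-41300 was grown 48 h in YPD, washed, and used to infect J774 macrophages at MOI ~100:1 for 1 h, followed by PBS washes. Compounds at 4 μg mL−1 (triplicate) were applied for 22 h at 37 °C, 5% CO2. Extracellular yeast were killed with amphotericin B 1 μg mL−1 for 1 h. Cells were lysed in 0.1% Triton X-100 and plated on YPD agar for 48 h at 37 °C; readout log10 CFU mL−1.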

[9] = system: Cryptococcus neoformans; test: Antifungal activity against Cryptococcus neoformans NR 41299 assessed as inhibition of fungal growth incubated for 48 hrs by broth microdilution method; assay type: functional; how it was run: as §1
[10] = Selectivity ratio of CC50 for cytotoxicity against human Caco-2 cells to MIC for antifungal activity against Cryptococcus neoformans NR 48771; assay type: toxicity, cell-based
[11] = Selectivity ratio of CC50 for cytotoxicity against African green monkey Vero cells to MIC for antifungal activity against Cryptococcus gattii NR 43209; assay type: toxicity, cell-based
[12] = system: Caco-2; test: Cytotoxicity against human Caco-2 cells assessed as inhibition of cell viability at 128 ug/ml incubated for 2 hrs by MTS assay; assay type: toxicity, cell-based; conditions: caco-2, 2 h, dose 128 µg/ml
How it was run: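 Caco-2 cells were grown in DMEM with 10% FBS, 1× nonessential amino acids and penicillin–streptomycin, then treated with 32, 64 and 128 μg mL−1 for 2 h at 37 °C, 5% CO2, in triplicate. MTS was added for 3 h and OD490 read. Viability was expressed as % of DMSO control (mean ± SD).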

[13] = system: Cryptococcus neoformans; test: Antifungal activity against Cryptococcus neoformans NR 48767 assessed as inhibition of fungal growth incubated for 48 hrs by broth microdilution method; assay type: functional; how it was run: as §1
[14] = system: Vero; test: Cytotoxicity against African green monkey Vero cells assessed as inhibition of cell viability at 128 ug/ml incubated for 2 hrs by MTS assay; assay type: toxicity, cell-based; conditions: chlorocebus sabaeus, dose 128 µg/ml
How it was run: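 Vero cells were grown in MEM with 10% FBS, 1 mM sodium pyruvate and penicillin–streptomycin, then exposed to compounds for 2 h at 37 °C, 5% CO2, in triplicate. MTS was added for 3 h and OD490 read. Viability was expressed as % of DMSO-matched controls (mean ± SD).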

[15] = Selectivity ratio of CC50 for cytotoxicity against African green monkey Vero cells to MIC for antifungal activity against Cryptococcus neoformans NR 48773; assay type: toxicity, cell-based
[16] = Apparent permeability of the compound measured after 4 hrs by PAMPA assay; assay type: ADME
How it was run: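 PAMPA: compound was placed in pH 6.5 donor buffer across a lipid-pretreated PVDF filter from pH 7.4 acceptor buffer, and incubated 4 h at ambient temperature. Donor and acceptor amounts at start and end were measured by UV absorbance to give apparent permeability.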

[17] = system: Nakaseomyces glabratus; test: Antifungal activity against Candida glabrata ATCC MYA2950 assessed as inhibition of fungal growth incubated for 24 hrs by broth microdilution method; assay type: functional; how it was run: as §2
[18] = Selectivity ratio of CC50 for cytotoxicity against human Caco-2 cells to MIC for antifungal activity against Cryptococcus neoformans NR 48773; assay type: toxicity, cell-based
[19] = system: Nakaseomyces glabratus; test: Antifungal activity against Candida glabrata ATCC 66032 assessed as inhibition of fungal growth incubated for 24 hrs by broth microdilution method; assay type: functional; how it was run: as §2
[20] = Selectivity ratio of CC50 for cytotoxicity against African green monkey Vero cells to MIC for antifungal activity against Cryptococcus gattii NR 43216; assay type: toxicity, cell-based
[21] = Selectivity ratio of CC50 for cytotoxicity against African green monkey Vero cells to MIC for antifungal activity against Cryptococcus neoformans NR 48767; assay type: toxicity, cell-based
[22] = system: Candida albicans; test: Antifungal activity against Candida albicans NR 29448 assessed as inhibition of fungal growth incubated for 24 hrs by broth microdilution method; assay type: functional; how it was run: as §2
[23] = Selectivity ratio of CC50 for cytotoxicity against human Caco-2 cells to MIC for antifungal activity against Cryptococcus neoformans NR 41300; assay type: toxicity, cell-based
[24] = system: J774; test: Cytotoxicity against mouse J774 cells assessed as reduction in cell viability at 64 ug/ml measured after 24 hrs by MTS assay; assay type: toxicity, cell-based; conditions: j774, 24 h, dose 64 µg/ml
How it was run: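 J774 murine macrophages were grown in DMEM with 10% FBS and exposed to compounds for 24 h at 37 °C, 5% CO2. After 3 h with MTS, OD490 was read. Viability was expressed relative to DMSO-matched controls.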

[25] = system: Escherichia coli; test: Antibacterial activity against wild type Escherichia coli BW25113 assessed as inhibition of bacterial growth; assay type: functional
[26] = system: Cryptococcus neoformans; test: Antifungal activity against Cryptococcus neoformans NR 48771 assessed as inhibition of fungal growth incubated for 48 hrs by broth microdilution method; assay type: functional; how it was run: as §1
[27] = Selectivity ratio of CC50 for cytotoxicity against African green monkey Vero cells to MIC for antifungal activity against Cryptococcus neoformans NR 48771; assay type: toxicity, cell-based
[28] = Selectivity ratio of CC50 for cytotoxicity against African green monkey Vero cells to MIC for antifungal activity against Cryptococcus neoformans NR 41299; assay type: toxicity, cell-based
[29] = Selectivity ratio of CC50 for cytotoxicity against human Caco-2 cells to MIC for antifungal activity against Cryptococcus gattii NR 43210; assay type: toxicity, cell-based

SMILES	selectivity ratio [1]	MIC [2]	selectivity ratio [3]	MIC [4]	MIC [5]	MIC [6]	growth inhibition (GI) [7]	Activity [8]	MIC [9]	selectivity ratio [10]	selectivity ratio [11]	Activity [12]	MIC [13]	Activity [14]	selectivity ratio [15]	Papp at 4 h [16]	MIC [17]	selectivity ratio [18]	MIC [19]	selectivity ratio [20]	also measured
Cc1nc(-c2ccc3ccccc3c2)sc1-c1nnc(N[C@@H]2CCCC[C@H]2N)o1 (relative stereo)	64	1 µg/mL (≈ 2.47 µM)	64	1 µg/mL (≈ 2.47 µM)	1 µg/mL (≈ 2.47 µM)	64 µg/mL (≈ 158 µM)	~56%	0.66 log10CFU/ml	1 µg/mL (≈ 2.47 µM)	64	64	Non-Toxic	2 µg/mL (≈ 4.93 µM)	Non-Toxic	64	57.7 ×10⁻⁶ cm/s	1 µg/mL (≈ 2.47 µM)	64	1 µg/mL (≈ 2.47 µM)	64	selectivity ratio [21]: 64; MIC [22]: 4 µg/mL (≈ 9.86 µM); selectivity ratio [23]: 64; Activity [24]: Non-Toxic; MIC [25]: > 64 µg/mL; MIC [26]: 1 µg/mL (≈ 2.47 µM); selectivity ratio [27]: 64; selectivity ratio [28]: 64; selectivity ratio [29]: 64
Cc1nc(-c2ccc3ccccc3c2)sc1-c1nnc(N[C@@H]2CCCC[C@@H]2N)o1 (relative stereo)	64	1 µg/mL (≈ 2.47 µM)	64	1 µg/mL (≈ 2.47 µM)	1 µg/mL (≈ 2.47 µM)	> 64 µg/mL	~53%	1.04 log10CFU/ml	2 µg/mL (≈ 4.93 µM)	64	64	Non-Toxic	2 µg/mL (≈ 4.93 µM)	Non-Toxic	64	26.3 ×10⁻⁶ cm/s	0.5 µg/mL (≈ 1.23 µM)	64	1 µg/mL (≈ 2.47 µM)	64	selectivity ratio [21]: 64; MIC [22]: 4 µg/mL (≈ 9.86 µM); selectivity ratio [23]: 64; Activity [24]: Non-Toxic; MIC [25]: > 64 µg/mL; MIC [26]: 2 µg/mL (≈ 4.93 µM); selectivity ratio [27]: 64; selectivity ratio [28]: 64; selectivity ratio [29]: 64
